Source: ChEMBL document CHEMBL1131442 (J Med Chem, 1998)

Columns and labels:
Cannabinoid receptor 2 = Cannabinoid receptor 2 (Mus musculus, UniProt P47936); experiment: Binding affinity towards Cannabinoid receptor 2 from mouse spleen membranes using 0.8 nM [3H]CP-55940 as radioligand; type: tissue-based
Procedure, shortened: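 Mouse spleen membranes, no PMSF pretreatment (amidase absent). Each well held ~30 μg membrane in TME (25 mM Tris-HCl, 5 mM MgCl2, 1 mM EDTA, pH 7.4) with 0.1% fatty acid-free BSA, 0.8 nM [3H]CP-55,940 and varied analogue concentrations, 1 h. Bound ligand was collected on GF/C filters and counted by scintillation.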

Cannabinoid receptor 1 [1] = biological target: T1, Cannabinoid receptor 1 (Rattus norvegicus, UniProt P20272); experiment: Binding affinity towards cannabinoid receptor 1 from rat forebrain membranes in the absence of phenylmethanesulfonylfluoride (PMSF) using 0.8 nM [3H]CP-55940 as radioligand; set-up: species or system Membrane
Procedure, shortened: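 Rat forebrain membranes were used without PMSF treatment. Bound ligand was separated by filtration and counted by scintillation. IC50 from nonlinear regression was converted to Ki by Cheng–Prusoff.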

Cannabinoid receptor 1 [2] = biological target: T1, Cannabinoid receptor 1; experiment: Binding affinity towards cannabinoid receptor 1 from rat forebrain membranes in the presence of phenylmethanesulfonylfluoride (PMSF) using 0.8 nM [3H]CP-55940 as radioligand; set-up: species or system Membrane
Rattus norvegicus [3] = species on record: Rattus norvegicus; experiment: Effective concentration required for stimulation of [35S]GTP-gamma-S, binding in rat microsomal membranes; type: functional
Procedure, shortened: (§1)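 Rat brain membranes (cerebellum removed) were sucrose-gradient purified. Membrane (40–50 μg protein) was incubated 1 h at 30 °C in 10 mM Tris, 100 mM NaCl, 5 mM MgCl2, 0.1% BSA with GDP, [35S]GTPγS and eight analogue concentrations. Nonspecific binding was defined with 10 μM GTPγS, and buffer alone set the baseline. Bound label was collected on GF/B filters and counted. Two experiments were run, each point in […].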

Rattus norvegicus [4] = species on record: Rattus norvegicus; experiment: Maximal stimulation of [35S]GTP-gamma-S, binding in rat microsomal membranes expressed as Emax; type: functional; procedure, shortened: as §1
Rattus norvegicus [5] = species on record: Rattus norvegicus; experiment: Effective concentration required for stimulation of [35S]GTP-gamma-S, binding in rat microsomal membranes expressed as log EC50; type: functional; procedure, shortened: as §1

Cannabinoid receptor 2, sequence (P47936 whole entry): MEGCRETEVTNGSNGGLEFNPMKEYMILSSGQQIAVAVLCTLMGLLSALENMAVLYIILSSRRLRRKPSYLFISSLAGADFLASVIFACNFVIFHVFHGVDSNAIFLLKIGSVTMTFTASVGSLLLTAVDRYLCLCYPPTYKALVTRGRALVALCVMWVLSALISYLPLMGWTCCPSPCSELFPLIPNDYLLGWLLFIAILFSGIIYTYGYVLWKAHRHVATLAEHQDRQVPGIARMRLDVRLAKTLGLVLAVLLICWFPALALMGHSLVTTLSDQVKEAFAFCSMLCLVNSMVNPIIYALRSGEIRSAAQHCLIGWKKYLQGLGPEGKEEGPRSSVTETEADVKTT
T1 sequence (P20272 whole entry): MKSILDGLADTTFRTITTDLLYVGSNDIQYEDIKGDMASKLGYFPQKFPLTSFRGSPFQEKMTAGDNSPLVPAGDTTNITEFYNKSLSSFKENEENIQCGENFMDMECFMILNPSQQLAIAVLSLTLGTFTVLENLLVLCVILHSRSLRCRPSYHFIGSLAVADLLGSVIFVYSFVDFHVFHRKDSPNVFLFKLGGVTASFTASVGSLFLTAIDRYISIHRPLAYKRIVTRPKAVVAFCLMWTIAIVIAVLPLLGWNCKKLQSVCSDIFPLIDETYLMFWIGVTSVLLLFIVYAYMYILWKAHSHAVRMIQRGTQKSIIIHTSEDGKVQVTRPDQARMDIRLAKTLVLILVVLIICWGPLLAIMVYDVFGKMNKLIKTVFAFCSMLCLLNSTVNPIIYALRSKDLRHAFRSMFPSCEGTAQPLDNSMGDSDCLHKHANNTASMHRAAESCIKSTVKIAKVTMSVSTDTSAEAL

SMILES	Ki (Cannabinoid receptor 2) [µM]	Ki (Cannabinoid receptor 1 [1]) [µM]	Ki (Cannabinoid receptor 1 [2]) [µM]	EC50 (Rattus norvegicus [3]) [µM]	Emax (Rattus norvegicus [4]) [%]	EC50 (Rattus norvegicus [5]) [µM]
CCCCC/C=C\C/C=C\C/C=C\C/C=C\CCCC(=O)NC[C@@H](C)O	1.79	0.63	0.13			
CCCCCCCC/C=C\CCCCCCCC(=O)N[C@H](C)CO	26	33	19			
C=CCNC(=O)CCC/C=C\C/C=C\C/C=C\C/C=C\CCCCC	0.226	2.98	0.00991			
CCCCC/C=C\C/C=C\C/C=C\C/C=C\CCCC(=O)NCCF	0.908	4.64	0.0267			
CCCCC/C=C\C/C=C\C/C=C\C/C=C\CCCC1=N[C@H](C)CO1	6800	0.679				
CCCCC/C=C\C/C=C\C/C=C\C/C=C\CCCC(=O)NCC(C)C	0.84	0.0981	0.0902			
CCCCC/C=C\C/C=C\C/C=C\C/C=C\CCCC(=O)N[C@@H](C)CC	3.2		0.287			
CCCCC/C=C\C/C=C\CCCCCCCC(=O)N[C@H](C)CO	21	21	21			
CCCCC/C=C\C/C=C\C/C=C\C/C=C\CCCC(=O)NC[C@H](C)O	0.771	0.11	0.0356			
CCCCC/C=C\C/C=C\C/C=C\C/C=C\CCCC(=O)NC(C)(C)C	1.14	0.105	0.0512			
CCCCC/C=C\C/C=C\C/C=C\C/C=C\CCCC(=O)N[C@H](C)CC	1.33	0.143	0.0736			
CCCCC/C=C\C/C=C\C/C=C\C/C=C\CCCC(=O)N[C@H](C)CO [METHANANDAMIDE]	0.868			0.33	148	
CCCCCCC(C)(C)c1ccc([C@@H]2C[C@H](O)CC[C@H]2CCCO)c(O)c1 [CP-55940]				0.1	145	20000
CCCCC/C=C\C/C=C\CCCCCCCC1=NCCO1	20					
CCCCC/C=C\C/C=C\C/C=C\C/C=C\CCCC(=O)NCC(F)(F)F	0.718	2.38	0.0362			
CCCCCCCC/C=C\CCCCCCCC(=O)NCCO [OLEOYLETHANOLAMIDE]	31	44				
CCCCC/C=C\C/C=C\C/C=C\C/C=C\CCCC(=O)NCCCl	0.195	3.4	0.00529	0.42	162	
CCCCC/C=C\C/C=C\C/C=C\C/C=C\CCCC(=O)N[C@@H](C)CO	8.22					
CCCCCCCC/C=C\CCCCCCCC1=NCCO1	31	14				
CCCCC/C=C\C/C=C\C/C=C\C/C=C\CCCC(=O)NCCCCl	0.193	0.387	0.0256			
C#CCNC(=O)CCC/C=C\C/C=C\C/C=C\C/C=C\CCCCC	0.29	4.9	0.0108	0.1	143	20000
CCCCC/C=C\C/C=C\CCCCCCCC(=O)NCCO [LINOLEOYLETHANOLAMIDE]	25					
CCCCC/C=C\C/C=C\C/C=C\C/C=C\CCCC(=O)NC(C)CC (stereo not drawn)	2.2	0.158	0.0832			
Cc1c(C(=O)c2cccc3ccccc23)c2cccc3c2n1[C@H](CN1CCOCC1)CO3 [WIN-552122]				0.18	150	
CCCCC/C=C\C/C=C\C/C=C\C/C=C\CCCCNC(=O)COC(C)=O	> 10	0.419				
